The source made the active and inactive calls. No cut-off for these calls is given here.
What was measured:
IGROV-1 = test: Growth inhibition of human IGROV1 cells by sulforhodamine B assay; format: functional
SW-620 = test: Growth inhibition of human SW620 cells by sulforhodamine B assay; format: functional
ACHN = test: Growth inhibition of human ACHN cells by sulforhodamine B assay; format: functional
HOP-92 = test: Growth inhibition of human HOP92 cells by sulforhodamine B assay; format: functional
Bos taurus = organism: Bos taurus; test: Displacement of [3H]colchicine from bovine brain tubulin at 5 uM after 10 mins
HeLa [1] = test: Antiproliferative activity against human HeLa cells expressing tubulin 3beta by sulforhodamine B assay; format: functional, cell-based
COLO 205 = test: Growth inhibition of human COLO205 cells by sulforhodamine B assay; format: functional
SR = test: Growth inhibition of human SR cells by sulforhodamine B assay; format: functional
SK-OV-3 [2] = test: Growth inhibition of human SKOV3 cells by sulforhodamine B assay; format: functional
UACC-62 = test: Growth inhibition of human UACC62 cells by sulforhodamine B assay; format: functional
OVCAR-4 = test: Growth inhibition of human OVCAR4 cells by sulforhodamine B assay; format: functional
A549 = test: Growth inhibition of human A549 cells by sulforhodamine B assay; format: functional
HCT-15 = test: Growth inhibition of human HCT15 cells by sulforhodamine B assay; format: functional
M14 = test: Growth inhibition of human M14 cells by sulforhodamine B assay; format: functional
SK-MEL-28 = test: Growth inhibition of human SK-MEL-28 cells by sulforhodamine B assay; format: functional
MCF7 = test: Growth inhibition of human MCF7 cells by sulforhodamine B assay; format: functional
U-251 = test: Growth inhibition of human U251 cells by sulforhodamine B assay; format: functional
RXF 393 = test: Growth inhibition of human RXF393 cells by sulforhodamine B assay; format: functional
LOX IMVI = test: Growth inhibition of human LOXIMVI cells by sulforhodamine B assay; format: functional
HeLa [3] = test: Antiproliferative activity against human HeLa cells by sulforhodamine B assay; format: functional, cell-based
Procedure, shortened: (§1)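 Antiproliferative read-out by sulforhodamine B assay. HeLa and SK-OV-3 cells were from ATCC; SK-OV-3 MDR-1-6/6 is the Pgp-overexpressing, MDR-1-transduced isogenic partner of the parental line. Each IC50 is the mean of at least 3 independent experiments, with triplicate points in each.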

MDA-MB-435 [4] = test: Cell cycle arrest in human MDA-MB-435 cells assessed as formation of aberrant mitotic spindles at 850 nM after 24 hrs using propidium iodide staining by flow cytometry; format: functional, cell-based
NCI-H23 = test: Growth inhibition of human NCI-H23 cells by sulforhodamine B assay; format: functional
SF-295 = test: Growth inhibition of human SF295 cells by sulforhodamine B assay; format: functional
HL-60(TB) = test: Growth inhibition of human HL-60(TB) cells by sulforhodamine B assay; format: functional
SK-MEL-2 = test: Growth inhibition of human SK-MEL-2 cells by sulforhodamine B assay; format: functional
MDA-MB-435 [5] = test: Growth inhibition of human MDA-MB-435 cells by sulforhodamine B assay; format: functional
SNB-75 = test: Growth inhibition of human SNB75 cells by sulforhodamine B assay; format: functional
OVCAR-3 = test: Growth inhibition of human OVCAR-3 cells by sulforhodamine B assay; format: functional
SN12C = test: Growth inhibition of human SN12C cells by sulforhodamine B assay; format: functional
NCI-H522 = test: Growth inhibition of human NCI-H522 cells by sulforhodamine B assay; format: functional
SK-OV-3 [6] = test: Antiproliferative activity against human SKOV3 cells by sulforhodamine B assay; format: functional, cell-based; procedure, shortened: as §1
MOLT-4 = test: Growth inhibition of human MOLT4 cells by sulforhodamine B assay; format: functional
HCC 2998 = test: Growth inhibition of human HCC2998 cells by sulforhodamine B assay; format: functional
OVCAR-8 = test: Growth inhibition of human OVCAR8 cells by sulforhodamine B assay; format: functional
NCI-H460 = test: Growth inhibition of human NCI-H460 cells by sulforhodamine B assay; format: functional
MDA-MB-231 = test: Growth inhibition of human MDA-MB-231 cells by sulforhodamine B assay; format: functional
KM12 = test: Growth inhibition of human KM12 cells by sulforhodamine B assay; format: functional
K562 = test: Growth inhibition of human K562 cells by sulforhodamine B assay; format: functional
A498 = test: Growth inhibition of human A498 cells by sulforhodamine B assay; format: functional
OVCAR-5 = test: Growth inhibition of human OVCAR5 cells by sulforhodamine B assay; format: functional
HT-29 = test: Growth inhibition of human HT-29 cells by sulforhodamine B assay; format: functional
CCRF-CEM = test: Growth inhibition of human CCRF-CEM cells by sulforhodamine B assay; format: functional
PC-3 = test: Growth inhibition of human PC3 cells by sulforhodamine B assay; format: functional
SNB-19 = test: Growth inhibition of human SNB19 cells by sulforhodamine B assay; format: functional
MDA-MB-435 [7] = test: Cell cycle arrest in human MDA-MB-435 cells assessed as mitotic accumulation at 850 nM after 24 hrs using propidium iodide staining by flow cytometry; format: functional, cell-based
Procedure, shortened: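 Cells were then harvested, stained with Krishan's reagent (propidium iodide) and analysed by flow cytometry. Data are plotted as propidium iodide intensity versus number of events.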

MDA-MB-468 = test: Growth inhibition of human MDA-MB-468 cells by sulforhodamine B assay; format: functional
SK-MEL-5 = test: Growth inhibition of human SK-MEL-5 cells by sulforhodamine B assay; format: functional
[8] = Growth inhibition of human Hs 578T cells by sulforhodamine B assay; format: functional
EKVX = test: Growth inhibition of human EKVX cells by sulforhodamine B assay; format: functional
SF-268 = test: Growth inhibition of human SF268 cells by sulforhodamine B assay; format: functional
SF-539 = test: Growth inhibition of human SF539 cells by sulforhodamine B assay; format: functional
UO-31 = test: Growth inhibition of human UO31 cells by sulforhodamine B assay; format: functional
NCI/ADR-RES = test: Growth inhibition of human NCI/ADR-RES cells by sulforhodamine B assay; format: functional
NCI-H226 = test: Growth inhibition of human NCI-H226 cells by sulforhodamine B assay; format: functional
SK-OV-3 [9] = test: Antiproliferative activity against human SKOV3 cells expressing MDR1-6/6 by sulforhodamine B assay; format: functional, cell-based; procedure, shortened: as §1
786-0 = test: Growth inhibition of human 786-0 cells by sulforhodamine B assay; format: functional
HOP-62 = test: Growth inhibition of human HOP62 cells by sulforhodamine B assay; format: functional
NCI-H322M = test: Growth inhibition of human NCI-H322M cells by sulforhodamine B assay; format: functional
DU-145 = test: Growth inhibition of human DU145 cells by sulforhodamine B assay; format: functional
TK-10 = test: Growth inhibition of human TK10 cells by sulforhodamine B assay; format: functional
HeLa [10] = test: Relative resistance, ratio of IC50 for human HeLa cells expressing tubulin 3beta to IC50 for human HeLa cells; format: functional
SK-OV-3 [11] = test: Relative resistance, ratio of IC50 for human SKOV3 cells expressing MDR1-6/6 to IC50 for human SKOV3 cells; format: functional
Procedure, shortened: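 Relative resistance (Rr) is the SRB-derived IC50 in Pgp-overexpressing, MDR-1-transduced SK-OV-3 MDR-1-6/6 cells divided by the IC50 in parental SK-OV-3 cells.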

MDA-MB-435 [12] = test: Antiproliferative activity against human MDA-MB-435 cells by sulforhodamine B assay; format: functional, cell-based
Procedure, shortened: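 SRB assay against cancer cells obtained from ATCC (MDA-MB-435, HeLa). IC50 is the concentration giving 50% inhibition of proliferation, taken as the mean of at least 3 independent experiments, each run in triplicate points.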

COc1ccc(N(C)c2nc(C)nc3[nH]ccc23)cc1
GI50 (IGROV-1): 340 nM
GI50 (SW-620): 246 nM
GI50 (ACHN): 556 nM
GI50 (HOP-92): 4800 nM
inhibition (Bos taurus): 70%
IC50 (HeLa [1]): 186 nM
GI50 (COLO 205): 243 nM
GI50 (SR): 87.6 nM
GI50 (SK-OV-3 [2]): 248 nM
GI50 (UACC-62): 625 nM
GI50 (OVCAR-4): 7730 nM
GI50 (A549): 723 nM
GI50 (HCT-15): 275 nM
GI50 (M14): 218 nM
GI50 (SK-MEL-28): 603 nM
GI50 (MCF7): 314 nM
GI50 (U-251): 440 nM
GI50 (RXF 393): 226 nM
GI50 (LOX IMVI): 407 nM
IC50 (HeLa [3]): 270 nM
Activity (MDA-MB-435 [4]): Active
GI50 (NCI-H23): 438 nM
GI50 (SF-295): 269 nM
GI50 (HL-60(TB)): 190 nM
GI50 (SK-MEL-2): 251 nM
GI50 (MDA-MB-435 [5]): 44.2 nM
GI50 (SNB-75): 185 nM
GI50 (OVCAR-3): 192 nM
GI50 (SN12C): 854 nM
GI50 (NCI-H522): 40.2 nM
IC50 (SK-OV-3 [6]): 278 nM
GI50 (MOLT-4): 503 nM
GI50 (HCC 2998): 271 nM
GI50 (OVCAR-8): 639 nM
GI50 (NCI-H460): 351 nM
GI50 (MDA-MB-231): 1260 nM
GI50 (KM12): 181 nM
GI50 (K562): 179 nM
GI50 (A498): 198 nM
GI50 (OVCAR-5): 1670 nM
GI50 (HT-29): 279 nM
GI50 (CCRF-CEM): 315 nM
GI50 (PC-3): 509 nM
GI50 (SNB-19): 612 nM
Activity (MDA-MB-435 [7]): Active
GI50 (MDA-MB-468): 208 nM
GI50 (SK-MEL-5): 177 nM
GI50 [8]: 249 nM
GI50 (EKVX): 875 nM
GI50 (SF-268): 449 nM
GI50 (SF-539): 288 nM
GI50 (UO-31): 307 nM
GI50 (NCI/ADR-RES): 164 nM
GI50 (NCI-H226): 623 nM
IC50 (SK-OV-3 [9]): 435 nM
GI50 (786-0): 433 nM
GI50 (HOP-62): 291 nM
GI50 (NCI-H322M): 428 nM
GI50 (DU-145): 269 nM
GI50 (TK-10): 390 nM

COc1cc2c(cc1O)CC[C@@H]1[C@@H]2CC[C@]2(C)[C@@H](O)CC[C@@H]12 [2-METHOXYESTRADIOL]
IC50 (HeLa [1]): 586 nM
Ratio (HeLa [10]): 1
IC50 (SK-OV-3 [6]): 867 nM
Ratio (SK-OV-3 [11]): 2.6
IC50 (SK-OV-3 [9]): 2270 nM

COc1ccc(Nc2[nH]c(C)nc3nccc2-3)cc1
IC50 (MDA-MB-435 [12]): > 10000 nM

COc1ccc(/C=C\c2cc(OC)c(OC)c(OC)c2)cc1OP(=O)(O)O [FOSBRETABULIN]
IC50 (HeLa [1]): 5.7 nM
IC50 (HeLa [3]): 4.7 nM
Ratio (HeLa [10]): 1.2
IC50 (SK-OV-3 [6]): 4.5 nM
Ratio (SK-OV-3 [11]): 1.5
IC50 (SK-OV-3 [9]): 6.6 nM

COc1ccc(Nc2nc(C)nc3c2CC(C)C3)cc1 (racemic)
IC50 (MDA-MB-435 [12]): > 10000 nM
